# Screens: PubChem, several laboratories
# Most compounds without a hit are left out; they make up all but 2.6% or so of the library.
# Exocytosis inh: lytic granule exocytosis inhibition; TALL-104 LAMP-1 surface exposure, flow cytometry; cells stimulated with thapsigargin and PMA; 360,000 compounds, 0.66% hits; inhibition, % at 10 µM;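 active means inhibition above about 55%, limit read from the data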
# EP2 mod: modulators of human EP2 prostaglandin E2 receptor. P43116. induction, % at 25 µM. 260,000 compounds, 0.83% hits. EP2-expressing cells, cAMP HTRF FRET, PGE2 co-stimulation;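 active means compounds whose cAMP rise, as percent of the full-agonist control response, exceeds 60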;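 further: rat C6 glioma line stably carrying human EP2 under a CMV promoter; the protocol text gives 20 µM as final concentration; 100% = response of wells given 1 µM PGE2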
# Target sequence (P43116 whole entry, looked up): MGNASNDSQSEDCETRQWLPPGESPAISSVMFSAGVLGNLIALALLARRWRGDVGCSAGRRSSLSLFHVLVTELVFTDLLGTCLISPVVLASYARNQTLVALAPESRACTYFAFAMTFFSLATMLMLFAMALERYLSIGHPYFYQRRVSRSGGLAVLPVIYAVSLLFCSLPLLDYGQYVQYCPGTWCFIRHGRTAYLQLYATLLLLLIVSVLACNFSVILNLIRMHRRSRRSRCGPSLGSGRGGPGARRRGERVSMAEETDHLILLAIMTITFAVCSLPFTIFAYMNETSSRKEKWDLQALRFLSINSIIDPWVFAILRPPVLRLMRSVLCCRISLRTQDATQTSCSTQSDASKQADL
# EP2 antag: blocks the human prostaglandin E2 receptor EP2. P43116. C6 glioma cells expressing human EP2, cAMP TR-FRET; cells stimulated with saturating PGE2. inhibition, % at 25 µM. 260,000 compounds, 0.52% hits;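 active means percent inhibition above 40 after rounding to a whole number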;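 further: rat C6 glioma host cells with rolipram phosphodiesterase inhibitor present; the protocol text gives 20 µM as final concentration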
# MC4R barr agon: activates human MC4R beta-arrestin recruitment; P32245; U2OS MC4R beta-arrestin complementation, luminescence; percent of melanotan II response, DMSO zero; activation, % at 8.9 µM; 360,000 compounds, 0.98% hits; AID 540308;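 active means activation above a per-plate cutoff, the mean activation of sample wells on that plate plus 3 SD, cut at about 8% in these data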
# MC4R antagonist: blocks human MC4R cAMP signaling; P32245; MC4R-expressing cells, MTII-stimulated cAMP, LANCE TR-FRET; inhibition, % at 6.5 µM; 360,000 compounds, 0.48% hits; AID 540295;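 active means inhibition above its plate's cutoff, the mean of tested wells on that plate plus 3 SD, cut at about 29% in these data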;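 further: 0% = Melanotan II alone and 100% = Melanotan II plus saturating MCL0020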
#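 Material – human MC4R-expressing U2OS cells · Repeats – no replicates · Detection – TR-FRET with Eu-cAMP and labeled anti-cAMP, 671 nm · Times – compound 30 min, challenge 1 h, detection 1 h · Compound – single nominal compound dose of 6.5 µM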
# T cell modulator: T cell immune modulators affecting CD8 T cell-vesicle binding; 2C CD8+ T cell-vesicle binding, flow cytometry; active compounds read low; response (vesicle binding), % at 7 µM; 330,000 compounds, 0.068% hits; AID 2052;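 active means response, share of CD8 T cells binding vesicles, and their 90th percentile fluorescence all below set limits, cut at about 80% in these data, passing the limit was not always enough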;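 further: values below 100% mean blocked vesicle binding to the CD8+ T cells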
#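 material = purified 2C TCR transgenic mouse naive CD8+ T cells | controls = Unloaded micro-vesicles (low), QL9 vesicles with 0.7% DMSO (high) | detection = cytometric PE anti-B7-1 and Alexa647 anti-CD8 signals after 1% paraformaldehyde fixation | incubation = binding step 1.5 h, 37 °C, antibody labelling 20 min, ice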
# MC4R barr ag: human MC4R beta-arrestin agonism confirmation | AID 602192 | shares compounds with MC4R barr agon | 2,400 compounds, 31% hits | activation, % at 8.9 µM | U2OS MC4R beta-arrestin recruitment, luminescence; scaled DMSO 0%, Melanotan II 100%;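 active means mean activation across replicates above the hit cutoff set in the earlier primary screen, cut at about 8% in these data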
# MOR-DOR barr ag: activates mu-delta opioid heterodimer, MC4R agonist counter-screen | U2OS PathHunter beta-arrestin, beta-gal luminescence; percent of deltorphin B response, DMSO zero | AID 602194 | shares compounds with MC4R barr agon | 2,400 compounds, 5.8% hits | activation, % at 9.2 µM;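 active means mean activation across replicates exceeds the hit threshold derived in the earlier primary screen, cut at about 18% in these data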;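 further: 100% = deltorphin B at 0.9 µM final and 0% = DMSO alone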
# * hit, by the source's call; i = inactive; . = no result given.
SMILES,Exocytosis inh,EP2 mod,EP2 antag,MC4R barr agon,MC4R antagonist,T cell modulator,MC4R barr ag,MOR-DOR barr ag
CCc1nc2sc3c(=O)[nH]cnc3c2c2c1CSC(C)(C)C2,3,49,9,2,-33,558,.,.
COc1ccccc1Nc1nn2c(=O)c3ccc(C(=O)N4CCCCC4)cc3nc2s1,9,.,.,0,2,330,.,.
CCCOc1ccc(C(=O)NC2CCSc3ccccc32)cc1 (stereo not drawn),3,.,.,17*,8,217,1,6
Cc1cccc(NC(=S)NC(C)CCc2ccccc2)c1 (stereo not drawn),2,11,9,21*,0,223,2,8
C=CCN(CC=C)S(=O)(=O)c1ccc(NC(=S)NC(=O)/C=C/c2ccccc2)cc1,-12,-38,9,19*,5,333,6,2
CCSc1nc2sc3c(c2c(=O)n1C1CCCCC1)CCN(C)C3,-1,.,.,-1,2,.,.,.
COc1ccc(/C=C/C(=O)c2ccc(O)cc2O)cc1,.,-22,13,.,.,.,.,.
CC12CCC(=O)N1C(C(=O)NNC(=O)c1ccc(Cl)cc1)CS2 (stereo not drawn),-2,.,.,0,10,341,.,.
COC(=O)c1cccc(NC(=O)c2nn(C(C)C)c(=O)c3ccccc23)c1,-1,23,7,14*,3,395,0,3
CCOC(=O)c1oc2ccc(S(=O)(=O)N3CCC(C)CC3)cc2c1C,4,-20,8,13*,4,676,-1,5
Cc1nn(-c2ccccc2)c(Cl)c1/C=N/Nc1nc2ccccc2[nH]1,1,4,7,12*,-1,156,3,10
CCOc1cc(/C=N/N=C(N)N)ccc1OCc1ccc(Cl)cc1,23,-16,8,12*,0,478,11*,14
Cc1cccc(NC(=S)N/N=C/c2ccc(Cl)c([N+](=O)[O-])c2)c1,-4,6,10,22*,18,355,5,9
CCOC(=O)Cn1nc(C)cc1NC(=O)c1ccncc1,-1,-2,10,1,2,i,.,.
c1ccc2c(c1)OCC(CNCC1COc3ccccc3O1)O2 (stereo not drawn),-2,-31,3,0,5,193,.,.
Clc1ccc(-c2nnc(-c3cccc4ccccc34)o2)cc1,-11,.,.,11*,0,.,3,2
COc1cc(/C=C(/NC(C)=O)C(=O)O)cc(Cl)c1OCc1ccc(Br)cc1,-3,-3,6,-1,15,412,.,.
COc1ccc(NC(=O)c2cc(Br)ccc2Cl)c([N+](=O)[O-])c1,-3,29,4,11*,-1,237,4,4
Cc1cc(C)c(OCC(=O)Nc2ccc(NC(=O)c3ccco3)cc2)c([N+](=O)[O-])c1,0,-38,14,13*,4,281,1,3
Cc1cccc(OCC(=O)OCC(=O)N2CCCc3ccccc32)c1C,0,.,.,4,9,202,.,.
CCOc1ccc(CCNC(=O)COC(=O)c2ccc(Br)o2)cc1OCC,-1,.,.,-4,15,500,.,.
CC(=O)Nc1cc(-c2ccc(C(=O)NC3CC3)cc2)cn2c(-c3cccc(C(F)(F)F)c3)cnc12,5,.,.,11*,22,.,20*,3
CC(C)(C)C1CCC(CN2C(Nc3ccccc3)=NC[C@@H]2Cc2ccccc2)CC1 (stereo partly drawn),-3,.,.,14*,1,334,11*,16
O=C(COc1ccccc1[N+](=O)[O-])OCCCOC(=O)COc1ccccc1[N+](=O)[O-],0,.,.,2,-3,393,.,.
CCOc1ccc(N=Nc2ccc(O)c3ncccc23)cc1,1,.,.,-1,0,178,.,.
